# Assay results reported in ChEMBL document CHEMBL3351413, “Development of quinone analogues as dynamin GTPase inhibitors” (Eur J Med Chem, 2014).
# Active and inactive are the calls of the source. The rule behind the calls is not given here.
# Tested on: not listed separately
# Assay: Inhibition of phosphatidylserine-stimulated GTPase activity of sheep brain Dynamin 1 expressed in Sf21 cells assessed as inhibition of orthophosphate release from GTP by malachite green method
# Design: species or system Ovis aries
# Conditions: not given
# Summary of the method: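 DynI at 50 nM, stimulated with phosphatidylserine liposomes for 30 min. Pi release from GTP detected colorimetrically by malachite green. Compounds diluted from DMSO stocks, final DMSO at most 3.3%.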
row,Structure (SMILES),IC50 [µM]
1,COc1cccc(NC2=CC(=O)C(Nc3cccc(OC)c3)=CC2=O)c1,> 300
2,O=C1C=C(Nc2cccc(O)c2)C(=O)C=C1Nc1cccc(O)c1,57.9
3,O=C1C=C(Nc2ccc(CO)cc2)C(=O)C=C1Nc1ccc(CO)cc1,21.5
4,O=C1C=C(Nc2ccc(CO)cc2)C(=O)c2ccccc21,29.5
5,O=C1C=C(NCc2ccc(C(=O)O)cc2)C(=O)C=C1NCc1ccc(C(=O)O)cc1,29
6,O=C(O)c1ccccc1NC1=CC(=O)c2ccccc2C1=O,314
7,O=C1C=C(Nc2ccccc2C(=O)O)C(=O)C=C1Nc1ccccc1C(=O)O,50.2
8,O=C1C=C(Nc2cccc(C(=O)O)c2)C(=O)C=C1Nc1cccc(C(=O)O)c1,25.4
9,O=C1C=C(Nc2ccc(O)cc2)C(=O)C=C1Nc1ccc(O)cc1,11.1
10,O=C1C=C(Nc2ccc(C(=O)O)cc2)C(=O)C=C1Nc1ccc(C(=O)O)cc1,10.6
11,O=C1C=C(Nc2ccc(O)cc2)C(=O)c2ccccc21,22.4
12,CN(C)CCNC1=CC(=O)C(NCCN(C)C)=CC1=O,> 300
13,COc1ccc(NC2=CC(=O)C(Nc3ccc(OC)cc3)=CC2=O)cc1,> 300
14,O=C1C=C(Nc2cccc(O)c2)C(=O)c2ccccc21,109
15,COc1ccc(CNC2=CC(=O)C(NCc3ccc(OC)cc3)=CC2=O)cc1,170
16,O=C1C=C(NCc2ccc(O)cc2)C(=O)c2ccccc21,150
17,O=C1C=C(NCc2ccc(O)cc2)C(=O)C=C1NCc1ccc(O)cc1,112
18,O=C1C=C(NCc2ccccc2)C(=O)C=C1NCc1ccccc1,273
19,O=C1C=C(NCCCBr)C(=O)C=C1NCCCBr,58
20,O=C1C=C(Nc2ccccc2CO)C(=O)C=C1Nc1ccccc1CO,> 300
21,O=C1C=C(Nc2cccc(CO)c2)C(=O)c2ccccc21,30.3
22,O=C1C=C(Nc2ccccc2Br)C(=O)C=C1Nc1ccccc1Br,387
23,O=C1C=C(NCCO)C(=O)C=C1NCCO,116
24,CCCCCCNC1=CC(=O)C(NCCCCCC)=CC1=O,> 300

# Target: T1, Dynamin-2 (Rattus norvegicus, UniProt P39052)
# T1 sequence (P39052 whole entry): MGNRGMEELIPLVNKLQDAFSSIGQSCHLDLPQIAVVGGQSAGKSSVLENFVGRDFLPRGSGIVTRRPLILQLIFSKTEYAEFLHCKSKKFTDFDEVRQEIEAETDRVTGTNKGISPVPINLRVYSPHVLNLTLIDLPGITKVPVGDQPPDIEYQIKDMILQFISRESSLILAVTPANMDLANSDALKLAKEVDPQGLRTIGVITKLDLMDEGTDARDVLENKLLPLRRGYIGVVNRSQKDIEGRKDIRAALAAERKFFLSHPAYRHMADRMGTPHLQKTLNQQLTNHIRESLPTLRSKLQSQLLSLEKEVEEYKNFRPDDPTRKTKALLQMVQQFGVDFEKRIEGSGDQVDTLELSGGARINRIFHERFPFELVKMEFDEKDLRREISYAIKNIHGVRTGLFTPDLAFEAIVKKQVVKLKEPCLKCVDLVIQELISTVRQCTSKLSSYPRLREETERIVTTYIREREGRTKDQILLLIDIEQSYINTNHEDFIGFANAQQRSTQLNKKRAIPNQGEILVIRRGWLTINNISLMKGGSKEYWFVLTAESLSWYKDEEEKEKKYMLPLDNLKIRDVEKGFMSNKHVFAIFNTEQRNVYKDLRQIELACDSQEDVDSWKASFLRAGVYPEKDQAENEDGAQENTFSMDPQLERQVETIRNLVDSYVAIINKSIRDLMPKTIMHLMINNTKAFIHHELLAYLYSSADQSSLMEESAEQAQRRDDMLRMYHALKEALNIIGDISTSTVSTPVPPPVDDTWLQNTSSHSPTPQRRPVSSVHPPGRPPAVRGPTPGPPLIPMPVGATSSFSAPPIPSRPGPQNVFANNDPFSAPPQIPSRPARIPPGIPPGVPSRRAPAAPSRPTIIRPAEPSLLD
# Assay: Inhibition of phosphatidylserine-stimulated GTPase activity of recombinant rat Dynamin 2 expressed in Sf21 cells assessed as inhibition of orthophosphate release from GTP by malachite green method
# Conditions: not given
# Summary of the method: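 His-6-tagged rat dynII expressed in Sf21 cells after polyethylenimine transfection (48 h), purified on GST-Amph2-SH3-sepharose. Enzyme at 50 nM, stimulated with phosphatidylserine liposomes for 90 min. Pi release from GTP read colorimetrically with malachite green. Final DMSO at most 3.3%.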
row,Structure (SMILES),IC50 [µM]
1,O=C1C=C(Nc2cccc(O)c2)C(=O)C=C1Nc1cccc(O)c1,43.7
2,O=C1C=C(Nc2cccc(C(=O)O)c2)C(=O)C=C1Nc1cccc(C(=O)O)c1,14.7
3,O=C1C=C(Nc2ccc(O)cc2)C(=O)C=C1Nc1ccc(O)cc1,23.6
4,O=C1C=C(Nc2ccc(C(=O)O)cc2)C(=O)C=C1Nc1ccc(C(=O)O)cc1,9.1

# Target: T2, Dynamin-1 (Homo sapiens) (UniProt Q05193)
# T2 sequence (whole entry): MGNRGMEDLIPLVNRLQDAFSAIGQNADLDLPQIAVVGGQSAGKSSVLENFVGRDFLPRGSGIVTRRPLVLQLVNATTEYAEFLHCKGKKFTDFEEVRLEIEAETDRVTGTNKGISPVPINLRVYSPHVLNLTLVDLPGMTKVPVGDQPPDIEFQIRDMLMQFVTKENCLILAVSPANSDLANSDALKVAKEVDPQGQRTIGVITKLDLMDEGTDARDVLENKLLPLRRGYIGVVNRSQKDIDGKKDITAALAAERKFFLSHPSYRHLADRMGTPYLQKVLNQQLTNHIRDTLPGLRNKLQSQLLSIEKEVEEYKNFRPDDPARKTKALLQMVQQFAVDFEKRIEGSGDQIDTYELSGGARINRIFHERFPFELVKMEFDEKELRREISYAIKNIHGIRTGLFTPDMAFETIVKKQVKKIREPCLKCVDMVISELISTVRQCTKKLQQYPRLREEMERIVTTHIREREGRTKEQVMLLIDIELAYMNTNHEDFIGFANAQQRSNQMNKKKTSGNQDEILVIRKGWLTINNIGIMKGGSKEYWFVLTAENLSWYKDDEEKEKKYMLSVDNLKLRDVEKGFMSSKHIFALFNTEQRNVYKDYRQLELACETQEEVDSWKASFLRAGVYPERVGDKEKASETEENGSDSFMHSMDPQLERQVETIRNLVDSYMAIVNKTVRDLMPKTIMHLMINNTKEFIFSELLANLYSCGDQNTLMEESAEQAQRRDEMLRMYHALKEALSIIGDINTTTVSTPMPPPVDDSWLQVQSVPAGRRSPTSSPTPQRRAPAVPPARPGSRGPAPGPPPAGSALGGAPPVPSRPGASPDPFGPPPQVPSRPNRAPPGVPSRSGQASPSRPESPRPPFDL
# Assay: Inhibition of Dynamin 1 in serum-starved human U2OS cells assessed as inhibition of clathrin-mediated Alexa-495-cojugated transferrin uptake pretreated up to 300 uM for 30 mins by high-content imaging method
# Assay type: cell-based
# Conditions: not given
# Summary of the method: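 U2OS cells plated on fibronectin-coated glass to 70–80% confluency and serum-starved overnight (16 h). Pretreated with compound or 1% DMSO vehicle for 30 min, then given fluorescent transferrin for 8 min at 37 °C.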
row,Structure (SMILES),inhibition
1,O=C1C=C(Nc2cccc(O)c2)C(=O)C=C1Nc1cccc(O)c1,inactive

# Tested on: not listed separately
# Assay: Competitive inhibition of phosphatidylserine-stimulated GTPase activity of sheep brain Dynamin 1 expressed in Sf21 cells by Lineweaver-Burk plot method in presence of Mg2+ and GTP
# Conditions: Ovis aries
row,Structure (SMILES),inhibition
1,O=C1C=C(Nc2ccc(CO)cc2)C(=O)C=C1Nc1ccc(CO)cc1,Active

# Tested on: not listed separately
# Assay: Inhibition of phosphatidylserine-stimulated GTPase activity of sheep brain Dynamin 1 expressed in Sf21 cells assessed as inhibition of orthophosphate release from GTP up to 300 uM by malachite green method
# Conditions: Ovis aries
# Summary of the method: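 DynI at 50 nM final was stimulated with phosphatidylserine liposomes for 30 min. Orthophosphate released from GTP was detected colorimetrically by Malachite Green. Compounds came from 30 mM DMSO stocks diluted in 50% DMSO/20 mM Tris-HCl pH 7.4; final DMSO was at most 3.3%.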
row,Structure (SMILES),inhibition
1,CCNC1=CC(=O)C(NCC)=CC1=O,inactive
2,O=C1C=C(Nc2ccccc2)C(=O)C=C1Nc1ccccc1,inactive
3,C=CCNC1=CC(=O)C(NCC=C)=CC1=O,inactive
4,CSCCNC1=CC(=O)C(NCCSC)=CC1=O,inactive
5,COc1ccccc1NC1=CC(=O)C(Nc2ccccc2OC)=CC1=O,inactive
6,O=C1C=C(NCCCO)C(=O)C=C1NCCCO,inactive
7,O=C1C=C(NCCc2ccccc2)C(=O)C=C1NCCc1ccccc1,inactive
8,COCCNC1=CC(=O)C(NCCOC)=CC1=O,inactive
9,O=C1C=C(NCc2ccccc2)C(=O)c2ccccc21,inactive
10,O=C1C=C(NCCO)C(=O)c2ccccc21,inactive
11,O=C1C=C(NCCCCO)C(=O)C=C1NCCCCO,inactive
12,O=C1C=C(NCc2ccc(Br)cc2)C(=O)C=C1NCc1ccc(Br)cc1,inactive
13,COCCCNC1=CC(=O)C(NCCCOC)=CC1=O,inactive
14,CCCCNC1=CC(=O)C(NCCCC)=CC1=O,inactive
15,O=C1C=C(NCc2ccc(F)cc2)C(=O)C=C1NCc1ccc(F)cc1,inactive
16,O=C1C=C(NCc2ccc(Cl)cc2)C(=O)C=C1NCc1ccc(Cl)cc1,inactive
17,Cc1ccc(CNC2=CC(=O)C(NCc3ccc(C)cc3)=CC2=O)cc1,inactive
18,O=C1C=C(NCCCO)C(=O)c2ccccc21,inactive
19,CCCNC1=CC(=O)C(NCCC)=CC1=O,inactive
20,O=C(O)c1cccc(NC2=CC(=O)c3ccccc3C2=O)c1,inactive
21,O=C(O)c1ccc(NC2=CC(=O)c3ccccc3C2=O)cc1,inactive
22,O=C1C=C(NCCCCl)C(=O)C=C1NCCCCl,inactive
23,Cc1ccccc1NC1=CC(=O)C(Nc2ccccc2C)=CC1=O,inactive
24,CC(C)CCNC1=CC(=O)C(NCCC(C)C)=CC1=O,inactive
25,O=C1C=C(NCc2ccccc2)C(=O)C=C1NCc1ccccc1,inactive
26,CCCCCNC1=CC(=O)C(NCCCCC)=CC1=O,inactive
27,O=C1C=C(Nc2cccc(CO)c2)C(=O)C=C1Nc1cccc(CO)c1,inactive
28,COc1ccc(CNC2=CC(=O)c3ccccc3C2=O)cc1,inactive
29,O=C1C=C(NCc2cccnc2)C(=O)C=C1NCc1cccnc1,inactive
30,O=C1C=C(Nc2ccccc2)C(=O)c2ccccc21,inactive

# Target: T3, Dynamin-2 (Rattus norvegicus) (UniProt P39052)
# T3 sequence (whole entry): T1 sequence (P39052 whole entry)
# Assay: Inhibition of phosphatidylserine-stimulated GTPase activity of recombinant rat Dynamin 2 expressed in Sf21 cells assessed as inhibition of orthophosphate release from GTP up to 300 uM by malachite green method
# Conditions: not given
# Summary of the method: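 His-6-tagged rat dynII from pIEx-6-transfected Sf21 cells (polyethylenimine, DNA:PEI 1:5, 48 h), purified on GST-Amph2-SH3-sepharose. Enzyme at 50 nM final was stimulated with phosphatidylserine liposomes for 90 min. GTP-derived Pi release was read colorimetrically with Malachite Green. Final DMSO was at most 3.3%.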
row,Structure (SMILES),inhibition
1,O=C1C=C(NCc2ccccc2)C(=O)C=C1NCc1ccccc1,inactive
